The text below walks through data of ChEMBL document CHEMBL1148516, “Design and evaluation of new antipsoriatic antedrug candidates having 16-en-22-oxa-vitamin D3 structures” (Bioorg Med Chem Lett, 2006).

For one data set, the species on record is Homo sapiens. Nature of the data set: Clearance in human liver S9 fraction. The format is ADME. The method, boiled down: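 Compound was incubated with human liver S9 in the presence of NADPH. The elimination rate was taken from the time course of compound concentration in the reaction mixture. Clearance is given as mL/min/mg S9 protein, mean of two experiments.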

For data set [1], the target named is T1, Vitamin D3 receptor (Gallus gallus) (UniProt O42392).
T1 sequence (whole entry): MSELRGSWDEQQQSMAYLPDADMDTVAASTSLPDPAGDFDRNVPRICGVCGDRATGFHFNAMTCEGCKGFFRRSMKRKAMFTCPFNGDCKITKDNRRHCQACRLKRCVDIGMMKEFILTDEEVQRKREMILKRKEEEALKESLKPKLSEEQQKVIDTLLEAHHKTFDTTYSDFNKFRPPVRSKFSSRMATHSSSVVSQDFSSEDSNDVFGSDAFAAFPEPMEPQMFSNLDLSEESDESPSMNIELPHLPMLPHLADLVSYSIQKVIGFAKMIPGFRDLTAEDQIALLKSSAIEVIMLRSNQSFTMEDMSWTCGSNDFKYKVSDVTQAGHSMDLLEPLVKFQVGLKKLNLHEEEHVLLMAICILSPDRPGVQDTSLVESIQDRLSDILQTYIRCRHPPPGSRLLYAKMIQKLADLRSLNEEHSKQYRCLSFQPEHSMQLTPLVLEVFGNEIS
Nature of the data set: Binding affinity to chick VDR. Put shortly:
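Receptor affinity is expressed as a percentage relative to calcitriol, set at 100%. Each value is the average of duplicate measurements.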

The test system of a further data set is Mus musculus. Nature of the data set: Calcemic activity in percutaneously dosed mouse relative to control. The format is functional. The method, boiled down: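 Mice received a single percutaneous dose of test compound or vehicle, n = 3. Blood ionized Ca (mmol/L) was measured. Activity (%) = (analog Ca − vehicle Ca)/vehicle Ca × 100.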
The subject of another data set is Keratinocyte. Nature of the data set: Antiproliferative activity against human keratinocyte assessed as inhibition of [3H]TdR uptake. The class given is functional, cell-based.
The nature of data set [2]: Clearance in rat at 10 ug/kg, iv. The class given is ADME, organism-based. The settings on record: in vivo, 0.01 mg/kg. Put shortly: (§1)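 Rats were dosed intravenously at 10 µg/kg or 1000 µg/kg. Total clearance (mL/h/kg) is the mean of 3–4 rats.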
A short description of data set [3]: Clearance in rat at 1000 ug/kg, iv. The note with it: in vivo, 1 mg/kg. The class given is ADME, organism-based. Put shortly:
as §1

Turning to `C=C1/C(=C\C=C2/CCC[C@]3(C)[C@@H]([C@H](C)OCCC(C)(C)O)CC[C@@H]23)C[C@@H](O)C[C@@H]1O` [MAXACALCITOL], the CL in the data set listed under Homo sapiens came out at 7 µL/min/mg. The compound further showed an Activity in data set [1] of 20%. Also, in the data set with Mus musculus, the Blood ionized calcium is 2.6 mmol/L. For the same compound, the half-inhibitory concentration (IC50) (usually the midpoint of a concentration-inhibition curve) in the data set with Keratinocyte worked out at 22.6 nM. The clearance – broadly, the rate of elimination divided by the concentration – in data set [2] was 20.9 mL/min/kg.
As to `C=C1/C(=C\C=C2/CCC[C@]3(C)C([C@H](C)O)=CCC23)C[C@@H](O)C[C@@H]1O` (some centres not stated), the Activity in data set [1] came out at 0.32%. Also, the Blood ionized calcium with Mus musculus is recorded as 1.4 mmol/L. Further, the IC50 with Keratinocyte was greater than 1000 nM.
For `C=C1/C(=C\C=C2/CCC[C@]3(C)C([C@H](C)OCC(=O)NC(C)(C)C)=CCC23)C[C@@H](O)C[C@@H]1O` (some centres not stated), the Activity in data set [1] is 22.2%. Moreover, the Blood ionized calcium with Mus musculus is 2.16 mmol/L. The 50% inhibitory concentration (IC50) in the data set on Keratinocyte turned out to be 4.4 nM.
In the case of `C=C1/C(=C\C=C2/CCC[C@@]3(C)C2CC[C@@H]3[C@H](C)OCC(=O)OC(C)(C)C)C[C@@H](O)C[C@@H]1O` (some centres not stated), the Blood ionized calcium with Mus musculus was 1.49 mmol/L. Also, the concentration for half-maximal inhibition (IC50) in the data set with Keratinocyte was 88.4 nM.
In turn, `C=C1/C(=C\C=C2/CCC[C@]3(C)C([C@H](C)OCC(=O)O)=CCC23)C[C@@H](O)C[C@@H]1O` (some centres not stated) registered an Activity in data set [1] of 0.04%. Besides, in the data set on Mus musculus, the Blood ionized calcium was 1.38 mmol/L. In addition, in the data set on Keratinocyte, the IC50 is greater than 1000 nM.
For the compound `C=C1/C(=C\C=C2/CCC[C@@]3(C)C2CC[C@@H]3[C@H](C)CCC(=O)OC(C)(C)C)C[C@@H](O)C[C@@H]1O` (some centres not stated), the Blood ionized calcium in the data set on Mus musculus is on record as 1.77 mmol/L. The concentration for half-maximal inhibition (IC50) in the data set on Keratinocyte amounted to 17 nM.
As to `C=C1/C(=C\C=C2/CCC[C@]3(C)C([C@H](C)OCC(=O)NCC(C)(C)C)=CCC23)C[C@@H](O)C[C@@H]1O` (some centres not stated), the Activity in data set [1] is 18%. Moreover, the Blood ionized calcium with Mus musculus is given as 1.82 mmol/L. Also, the IC50 in the data set on Keratinocyte amounted to 17.4 nM.
`C=C1/C(=C\C=C2/CCC[C@]3(C)C([C@H](C)OCC(=O)OC(C)(C)C)=CCC23)C[C@@H](O)C[C@@H]1O` (some centres not stated): the Activity in data set [1] came out at 40.1%. For the same compound, the Blood ionized calcium with Mus musculus is reported as 1.65 mmol/L. In the data set on Keratinocyte, the 50% inhibitory concentration (IC50) stood at 8.9 nM.
`C=C1/C(=C\C=C2/CCC[C@]3(C)[C@@H]([C@H](C)CCCC(C)(C)O)CC[C@@H]23)C[C@@H](O)C[C@@H]1O` registered an Activity in data set [1] of 100%.
Take `C=C1/C(=C\C=C2/CCC[C@]3(C)C([C@H](C)OCC(=O)OC(C)(CC)CC)=CCC23)C[C@@H](O)C[C@@H]1O` (some centres not stated): the CL in the data set listed under Homo sapiens is 1421 µL/min/mg. The compound further gave a clearance in data set [3] of 94.8 mL/min/kg. The Activity in data set [1] came to 45.1%. Also, the Blood ionized calcium with Mus musculus is 1.57 mmol/L. Also, the half-maximal inhibitory concentration (IC50) with Keratinocyte stood at 0.8 nM.
As for `C=C1/C(=C\C=C2/CCC[C@]3(C)C([C@H](C)OCCC(C)(C)O)=CCC23)CC(O)CC1O` (single isomer, unassigned), the Blood ionized calcium with Mus musculus is recorded as 2.16 mmol/L. The 50% inhibitory concentration (IC50) in the data set with Keratinocyte was 50.4 nM.
Regarding `C=C1/C(=C\C=C2/CCC[C@]3(C)C([C@H](C)OCC(=O)NCC(F)(F)C(F)(F)F)=CCC23)C[C@@H](O)C[C@@H]1O` (some centres not stated), the CL in the data set listed under Homo sapiens came to 278 µL/min/mg. The compound further had a clearance in data set [3] of 131 mL/min/kg. In data set [1], this compound came in with an Activity of 34.4%. Besides, the Blood ionized calcium in the data set on Mus musculus was 1.58 mmol/L. The IC50 in the data set with Keratinocyte amounted to 1.9 nM.
